Compound activity (PubChem)
Hits are enriched below; roughly 4.9% of the tested compounds scored in any of these assays.
STAT3 activator: activators of IL-6 induced STAT3 signaling; U3A cells, IL-6 STAT3-luciferase reporter, luminescence; 100% = signal with IL-6 EC80 alone; activation (% of control), % at 5.6 µM; 190,000 tested, 0.91% active;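 active = activation above the screen-wide mean of compound activation plus 3 SD, cut at about 130% in these data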;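 also: 0% = background luminescence of wells with medium and substrate only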
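Assay system – human STAT1-deficient U3A cells with stable STAT3-luciferase reporter · Also added – IL-6 (33 ng/mL) · Schedule – compound 1 h, then IL-6 6 h at 37 °C · Technique – reporter luminescence signal · Evaluation – % activation versus median of IL-6-stimulated wells · Benchmarks – IL-6-only wells as 100% reference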
APP 5'UTR act: APP 5'UTR luciferase reporter activation | SH-SY5Y APP 5'UTR luciferase reporter, luminescence; zero percent = DMSO vehicle wells | activation, % at 2 µM | 190,000 tested, 1% active | AID 1276;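 active = activation above a set limit, based on mean plus 3 SD of controls, cut at about 140% in these data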
STAT3 blocker: inhibitors of IL-6 induced STAT3 signaling; 190,000 tested, 0.89% active; AID 862; U3A cells, IL-6 STAT3-luciferase reporter, luminescence; host cell line lacks STAT1; inhibition, % at 5.5 µM;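 active = inhibition above the mean inhibition across all screened compounds plus 3 SD, cut at about 44% in these data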;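 also: 0% = DMSO only wells and 100% = 100 µM nifuroxazide control wells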
STAT1 activator: activators of IFN-gamma induced STAT1 signaling. NIH 3T3 STAT1-luciferase reporter, luminescence; 100% = IFN-gamma alone, no compound. activation (% of control), % at 5.5 µM. AID 932. 200,000 tested, 2.6% active;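 active = activation above the screen-wide mean activation plus 3 SD, cut at about 130% in these data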;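 also: raw ratio to IFN-gamma control signal so 100% means no change and 0% no light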
NF-kB expr up: raises NF-kB expression in human neuronal cells; NF-kB reporter expression; stronger effect = higher value; fold change at 12.5 µM; 190,000 tested, 1.6% active; AID 1239; in the data active = fold change above about 3.3
STAT1 inh: reduces IFN-gamma driven STAT1 reporter signal. 200,000 tested, 0.35% active. inhibition, % at 5.5 µM. AID 920. NIH 3T3 STAT1-luciferase reporter, luminescence;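 active = inhibition above a set limit, the mean inhibition across all tested compounds plus 3 SD, cut at about 34% in these data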;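 also: 0% = IFN-gamma with DMSO and 100% = IFN-gamma with 300 µM nifuroxazide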
* = called active by the depositor; . = no result shown.

SMILES | STAT3 activator | APP 5'UTR act | STAT3 blocker | STAT1 activator | NF-kB expr up | STAT1 inh
O=C(NN1CCCCC1)c1ccc(COc2ccc(Cl)cc2)cc1 | 94.0 | -6.9 | 15.5 | 92.9 | 0.87 | 7.9
O=C(CSc1nnc(NC(=O)c2ccco2)s1)Nc1ccc2c(c1)OCCO2 | 102.9 | 16.0 | 3.9 | 98.4 | 0.98 | 0.8
COc1ccc2c(c1OC)C(=O)N1c3ccccc3SC21 (configuration not stated) | 121.5 | 79.3 | -22.2 | 148.9* | 1.96 | -53.3
Clc1ccc2oc3c(Cl)ncnc3c2c1 | 118.4 | -1.9 | -25.5 | 100.0 | 0.87 | 0.0
NC(=O)N/N=C/c1cccc(OCc2ccc(F)cc2)c1 | 87.8 | -14.9 | 17.0 | 99.8 | 0.92 | -1.4
Cc1nn(C(=O)c2nn(C)cc2[N+](=O)[O-])c(C)c1Br | 106.5 | -12.8 | -5.2 | 107.5 | 2.76 | -9.8
O=C(/C=C\Nc1ccccn1)c1ccc(Cl)cc1 | 21.1 | 174.7* | 99.8* | 49.7 | 1.8 | 55.5*
Cc1cccc(N(CC(=O)NCc2ccco2)C(=O)CCC(=O)Nc2nccs2)c1 | 98.7 | -3.0 | 5.9 | 95.6 | 1.01 | 3.1
O=C(COC(=O)c1cc(=O)c2ccccc2o1)NC1CCCC1 | 100.9 | -3.4 | 3.8 | 96.6 | 1.17 | 3.5
COc1ccc(C2=NN(S(C)(=O)=O)C(c3cccs3)C2)cc1 (configuration not stated) | 119.2 | 110.1 | -14.3 | 142.7* | 3.94* | -48.5
O=C(CNc1ccccc1OC(F)F)N1CCc2ccccc21 | 101.1 | 92.5 | 2.4 | 142.6* | 3.21 | -48.8
CCCCc1ccc(S(=O)(=O)NCCc2ccncc2)cc1 | 71.7 | -9.3 | 38.1 | 92.4 | 0.89 | 8.3
CC(C)/C(=N\NS(=O)(=O)c1ccc(Br)cc1)c1cccs1 | 89.9 | 14.8 | 19.2 | 94.4 | 1.05 | 4.1
COc1cc(C2C(C#N)=C(N)Oc3cc(N)ccc32)cc(OC)c1OC (configuration not stated) | 107.8 | -95.3 | -5.2 | 109.4 | 3.74* | -10.2
O=C(N/N=C/C1CCCCC1)c1ccccn1 | 107.3 | 139.3* | -4.4 | 137.1* | 1.72 | -40.6
COc1ccccc1-c1ccc(SCc2ccccc2)nn1 | 94.0 | 34.9 | 11.6 | 118.9 | 1.95 | -20.2
CC1(C)NC(=O)N(CC(=O)OCc2cc(=O)n3cc(Br)ccc3n2)C1=O | 101.8 | 0.9 | 5.7 | 94.5 | 0.92 | 4.6
CCCCn1nnc(NC(=O)c2cc3ccccc3o2)n1 | 103.5 | 25.0 | -1.0 | 134.6* | 2.01 | -27.9
Cn1c(-c2cccc3ccccc23)n[nH]c1=S | 100.2 | 8.3 | -0.1 | 100.1 | 1.02 | -0.1
O=C(O)/C=C/C(=O)NC1CC1 | 99.6 | -18.2 | 2.1 | 99.8 | 0.77 | -0.9
Cc1ccc(OC(=O)c2cccc(S(=O)(=O)N3CCCC3)c2)c(-n2nc3ccccc3n2)c1 | 114.9 | 113.2 | -19.6 | 119.6 | 3.54* | -22.1
O=C(Nc1nccs1)c1sc2cc(Cl)ccc2c1Cl | 130.2 | 128.2 | -34.3 | 146.5* | 3.1 | -52.2
CCCOc1ccc(N2C(=O)CC(N3CCC(c4nc5ccccc5o4)CC3)C2=O)cc1 (configuration not stated) | 100.7 | -7.9 | 8.5 | 100.7 | 0.98 | -0.6
CCOc1cc(/C=C2/SC(=S)N(C)C2=O)ccc1Oc1ccc([N+](=O)[O-])cc1[N+](=O)[O-] | 100.5 | -1.9 | 1.7 | 99.0 | 1.02 | -0.6
CCC(=O)Nc1cc(SCCO)cc([N+](=O)[O-])c1 | 100.1 | -3.8 | 1.3 | 98.4 | 1.68 | 1.8
SMILES | STAT3 activator | APP 5'UTR act | STAT3 blocker | STAT1 activator | NF-kB expr up | STAT1 inh
Clc1ccccc1-c1nnc(-c2cccs2)o1 | 100.8 | 182.4* | 1.4 | 142.6* | 5.98* | -48.0
Cc1cc(NC(=O)CN2C(=O)NC3(CCCCC3C)C2=O)no1 (configuration not stated) | 95.5 | 1.1 | 3.0 | 95.2 | 1.17 | 5.4
Cc1c(Br)c([N+](=O)[O-])nn1CCCC(=O)NC(C)c1ccccc1 (configuration not stated) | 95.5 | 8.0 | 13.2 | 93.6 | 0.93 | 4.9
Cn1nnnc1SCC(=O)Nc1ccc2c(c1)OCO2 | 100.5 | -1.6 | 4.3 | 141.2* | 1.89 | -48.6
NC(=O)c1c(NC(=S)Nc2ccccc2)sc2c1CCCC2 | 96.0 | 7.0 | 9.0 | 131.7* | 1.7 | -36.5
O=C(CSc1nc2ccccc2o1)Nc1nc(-c2ccccc2)cs1 | 108.6 | 74.5 | -3.9 | 147.4* | 0.5 | -52.3
